One series has as its system Influenza A virus. Kind of series: Antiviral activity against Influenza A virus A/WSN/33(H1N1) infected in MDCK cells assessed as inhibition of virus-induced cytopathic effect at 100 uM measured after 45 hrs by CellTiter-Glo luminescence assay. The class given is functional, organism-based. The settings on record: A/WSN/1933(H1N1). The essentials:
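Single-concentration screen at 100 μM in MDCK cells infected with A/WSN/33 under the same conditions: 1% FBS DMEM with 1 μg/mL trypsin, MOI 0.1, 45 h. Cytopathic effect was read by CellTiter-Glo luminescence against a DMSO negative control, from triplicate experiments.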
For orientation: Damage to the host cells serves as the signal in cytopathic effect assays.

The next series deals with MDCK. Kind of series: Cytotoxicity against dog MDCK cells assessed as cell viability measured at 100 uM after 45 hrs by Celltiter-Glo luminescence assay. The class given is cell-based, Canis lupus familiaris. The essentials:
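Viability screen of uninfected MDCK cells at 100 μM compound, read by CellTiter-Glo luminescence with DMSO as negative control; triplicate experiments.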

Another series relates to Influenza A virus H3N2. Put plainly: Antiviral activity against Influenza A virus A/Texas/50/2012(H3N2) infected in MDCK cells inhibition of virus-induced cytopathic effect measured after 45 hrs by CellTiter-Glo luminescence assay. Type of series: functional, organism-based. Put shortly: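 MDCK cells (5,000/well) were seeded one day before infection. Infection medium was high-glucose DMEM with 1% FBS and trypsin (1 μg/mL). Compounds were added at various concentrations and cells infected at MOI 0.1. After 45 h, viability was read by CellTiter-Glo luminescence. IC50 was taken from dose-response curves, as the mean of duplicate samples from three independent experiments.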

Series [1] can be described thus: Cytotoxicity against dog MDCK cells assessed as cell viability measured after 45 hrs by Celltiter-Glo luminescence assay. Type of series: cell-based, Canis lupus familiaris. The essentials: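 Non-infected MDCK cells were exposed to compound dilutions and viability was read by CellTiter-Glo luminescence. CC50 is the concentration reducing viability of uninfected cells by 50%, given as the mean of duplicate samples from three independent experiments.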
For orientation: ATP-based viability assays read luminescence as a measure of living cells.

pIC50: −log10 of the molar value. The source made the active and inactive calls. The calls are words filed in the database; no cut-off is given here.

The term pIC50 denotes the negative decadic logarithm of the IC50, by convention in mol/L. A high value points to a low IC50. The CC50 is the concentration that lowers cell viability or growth by half.

As for `CC1(C)CC[C@]2(C(=O)O)CC[C@]3(C)C(=CC[C@@H]4[C@@]5(C)CC[C@H](O)C(C)(C)[C@@H]5CC[C@]43C)[C@@H]2C1`, in the series with Influenza A virus, the inhibition result is “Active”.

As to `COC(=O)C[C@H](NC(=O)[C@]12CCC(C)(C)C[C@H]1C1=CC[C@@H]3[C@@]4(C)CC[C@H](O)C(C)(C)[C@@H]4CC[C@@]3(C)[C@]1(C)CC2)C(=O)OC`, the inhibition entry in the series on Influenza A virus was “Active”. Also, in the series on MDCK, the Activity result is “Toxic”.

In the case of `COC(=O)[C@H](Cc1ccc(O)cc1)NC(=O)[C@]12CCC(C)(C)C[C@H]1C1=CC[C@@H]3[C@@]4(C)CC[C@H](O)C(C)(C)[C@@H]4CC[C@@]3(C)[C@]1(C)CC2`, the inhibition result with Influenza A virus was “Active”. In addition, the Activity entry in the series with MDCK is on record as “Toxic”.

As for `COC(=O)[C@H](CCSC)NC(=O)[C@]12CCC(C)(C)C[C@H]1C1=CC[C@@H]3[C@@]4(C)CC[C@H](O)C(C)(C)[C@@H]4CC[C@@]3(C)[C@]1(C)CC2`, the inhibition result in the series with Influenza A virus was “Active”. Further, in the series with MDCK, the Activity entry is “Toxic”.

Take `COC(=O)[C@@H](NC(=O)[C@]12CCC(C)(C)C[C@H]1C1=CC[C@@H]3[C@@]4(C)CC[C@H](O)C(C)(C)[C@@H]4CC[C@@]3(C)[C@]1(C)CC2)[C@@H](C)O`: the inhibition entry with Influenza A virus is “Active”. For the same molecule, the Activity result in the series with MDCK was “Toxic”.

For the molecule `COC(=O)CC[C@H](NC(=O)[C@]12CCC(C)(C)C[C@H]1C1=CC[C@@H]3[C@@]4(C)CC[C@H](O)C(C)(C)[C@@H]4CC[C@@]3(C)[C@]1(C)CC2)C(=O)OC`, the inhibition entry in the series with Influenza A virus is “Active”. Besides, the Activity result with MDCK is “Toxic”.

With `CCOC(=O)C1=C[C@@H](OC(CC)CC)[C@H](NC(C)=O)[C@@H](N)C1` [OSELTAMIVIR PHOSPHATE], the pIC50 in the series with Influenza A virus H3N2 is less than 4.00. Besides, the CC50 at 45 h in series [1] is more than 100 µM.

As for `CSCC[C@H](NC(=O)[C@]12CCC(C)(C)C[C@H]1C1=CC[C@@H]3[C@@]4(C)CC[C@H](O)C(C)(C)[C@@H]4CC[C@@]3(C)[C@]1(C)CC2)C(=O)O`, in the series on Influenza A virus, the inhibition entry is “Active”. The Activity entry in the series with MDCK is recorded as “Toxic”.

As to `COC(=O)CNC(=O)[C@]12CCC(C)(C)C[C@H]1C1=CC[C@@H]3[C@@]4(C)CC[C@H](O)C(C)(C)[C@@H]4CC[C@@]3(C)[C@]1(C)CC2`, the inhibition result with Influenza A virus was “Active”. Moreover, in the series with MDCK, the Activity result is recorded as “Toxic”.

For the molecule `CC1(C)CC[C@]2(C(=O)N[C@@H](CC(=O)O)C(=O)O)CC[C@]3(C)C(=CC[C@@H]4[C@@]5(C)CC[C@H](O)C(C)(C)[C@@H]5CC[C@]43C)[C@@H]2C1`, the inhibition result in the series with Influenza A virus is “Active”. Further, the Activity entry in the series with MDCK is given as “Toxic”.

`COC(=O)[C@H](Cc1ccccc1)NC(=O)[C@]12CCC(C)(C)C[C@H]1C1=CC[C@@H]3[C@@]4(C)CC[C@H](O)C(C)(C)[C@@H]4CC[C@@]3(C)[C@]1(C)CC2`: the inhibition entry with Influenza A virus was “Active”. The Activity entry with MDCK was “Toxic”.

`COC(=O)[C@@H]1CCCN1C(=O)[C@]12CCC(C)(C)C[C@H]1C1=CC[C@@H]3[C@@]4(C)CC[C@H](O)C(C)(C)[C@@H]4CC[C@@]3(C)[C@]1(C)CC2`: the inhibition entry in the series with Influenza A virus is “Active”. For the same molecule, in the series with MDCK, the Activity result was “Toxic”.

In the case of `COC(=O)[C@H](CCCNC(=N)N)NC(=O)[C@]12CCC(C)(C)C[C@H]1C1=CC[C@@H]3[C@@]4(C)CC[C@H](O)C(C)(C)[C@@H]4CC[C@@]3(C)[C@]1(C)CC2`, the inhibition entry in the series with Influenza A virus is “Active”. In the series with MDCK, the Activity result is given as “Toxic”.

In the case of `C[C@H](NC(=O)[C@]12CCC(C)(C)C[C@H]1C1=CC[C@@H]3[C@@]4(C)CC[C@H](O)C(C)(C)[C@@H]4CC[C@@]3(C)[C@]1(C)CC2)C(=O)O`, the inhibition result in the series with Influenza A virus was “Active”. Besides, the Activity entry in the series with MDCK is recorded as “Toxic”.

For the molecule `CC1(C)CC[C@]2(C(=O)N[C@@H](Cc3ccccc3)C(=O)O)CC[C@]3(C)C(=CC[C@@H]4[C@@]5(C)CC[C@H](O)C(C)(C)[C@@H]5CC[C@]43C)[C@@H]2C1`, in the series on Influenza A virus, the inhibition result is “Active”. Further, in the series on MDCK, the Activity entry is reported as “Toxic”.

As to `CC(C)[C@H](NC(=O)[C@]12CCC(C)(C)C[C@H]1C1=CC[C@@H]3[C@@]4(C)CC[C@H](O)C(C)(C)[C@@H]4CC[C@@]3(C)[C@]1(C)CC2)C(=O)O`, the inhibition entry with Influenza A virus was “Active”. Besides, the Activity entry in the series with MDCK is “Toxic”.

For `COC(=O)[C@H](CC(C)C)NC(=O)[C@]12CCC(C)(C)C[C@H]1C1=CC[C@@H]3[C@@]4(C)CC[C@H](O)C(C)(C)[C@@H]4CC[C@@]3(C)[C@]1(C)CC2`, in the series with Influenza A virus, the inhibition result was “Active”. Further, the Activity entry in the series with MDCK is “Toxic”.

As to `COC(=O)[C@@H](NC(=O)[C@]12CCC(C)(C)C[C@H]1C1=CC[C@@H]3[C@@]4(C)CC[C@H](O)C(C)(C)[C@@H]4CC[C@@]3(C)[C@]1(C)CC2)C(C)C`, in the series on Influenza A virus, the inhibition entry is “Active”. Besides, in the series on MDCK, the Activity entry is on record as “Toxic”.

With `CC1(C)CC[C@]2(C(=O)N[C@@H](CO)C(=O)O)CC[C@]3(C)C(=CC[C@@H]4[C@@]5(C)CC[C@H](O)C(C)(C)[C@@H]5CC[C@]43C)[C@@H]2C1`, the inhibition entry in the series with Influenza A virus was “Active”. Also, the Activity result in the series with MDCK is recorded as “Toxic”.

For `CC1(C)CC[C@]2(C(=O)NCC(=O)O)CC[C@]3(C)C(=CC[C@@H]4[C@@]5(C)CC[C@H](O)C(C)(C)[C@@H]5CC[C@]43C)[C@@H]2C1`, the inhibition entry in the series with Influenza A virus was “Active”. Besides, the Activity entry with MDCK was “Toxic”.

For the molecule `CC1(C)CC[C@]2(C(=O)N[C@@H](Cc3c[nH]cn3)C(=O)O)CC[C@]3(C)C(=CC[C@@H]4[C@@]5(C)CC[C@H](O)C(C)(C)[C@@H]5CC[C@]43C)[C@@H]2C1`, the inhibition result with Influenza A virus is “Active”. The Activity result with MDCK is given as “Toxic”.

On to `CC[C@H](C)[C@H](NC(=O)[C@]12CCC(C)(C)C[C@H]1C1=CC[C@@H]3[C@@]4(C)CC[C@H](O)C(C)(C)[C@@H]4CC[C@@]3(C)[C@]1(C)CC2)C(=O)O`, for which the inhibition entry with Influenza A virus was “Active”. Besides, the Activity entry in the series on MDCK is recorded as “Toxic”.

Turning to `CC1(C)CC[C@]2(C(=O)N[C@@H](Cc3ccc(O)cc3)C(=O)O)CC[C@]3(C)C(=CC[C@@H]4[C@@]5(C)CC[C@H](O)C(C)(C)[C@@H]5CC[C@]43C)[C@@H]2C1`, the inhibition entry in the series on Influenza A virus is “Active”. In the series with MDCK, the Activity result is “Toxic”.

For the molecule `CC[C@H](C)[C@H](NC(=O)[C@]12CCC(C)(C)C[C@H]1C1=CC[C@@H]3[C@@]4(C)CC[C@H](O)C(C)(C)[C@@H]4CC[C@@]3(C)[C@]1(C)CC2)C(=O)OC`, the inhibition entry in the series with Influenza A virus is “Active”. Also, the Activity entry in the series on MDCK is on record as “Toxic”.

In the case of `CC(C)C[C@H](NC(=O)[C@]12CCC(C)(C)C[C@H]1C1=CC[C@@H]3[C@@]4(C)CC[C@H](O)C(C)(C)[C@@H]4CC[C@@]3(C)[C@]1(C)CC2)C(=O)O`, the inhibition result in the series with Influenza A virus is “Active”. Moreover, the Activity result in the series on MDCK is “Toxic”.

For `COC(=O)[C@H](C)NC(=O)[C@]12CCC(C)(C)C[C@H]1C1=CC[C@@H]3[C@@]4(C)CC[C@H](O)C(C)(C)[C@@H]4CC[C@@]3(C)[C@]1(C)CC2`, the inhibition result with Influenza A virus was “Active”. In addition, the Activity entry with MDCK is recorded as “Toxic”.

On to `COC(=O)[C@H](CO)NC(=O)[C@]12CCC(C)(C)C[C@H]1C1=CC[C@@H]3[C@@]4(C)CC[C@H](O)C(C)(C)[C@@H]4CC[C@@]3(C)[C@]1(C)CC2`, for which the inhibition result in the series on Influenza A virus is “Active”. For the same molecule, in the series with MDCK, the Activity result was “Toxic”.

As for `COC(=O)[C@H](Cc1c[nH]c2ccccc12)NC(=O)[C@]12CCC(C)(C)C[C@H]1C1=CC[C@@H]3[C@@]4(C)CC[C@H](O)C(C)(C)[C@@H]4CC[C@@]3(C)[C@]1(C)CC2`, the inhibition result with Influenza A virus is “Active”. In addition, the Activity entry in the series with MDCK was “Toxic”.

For `C[C@@H](O)[C@H](NC(=O)[C@]12CCC(C)(C)C[C@H]1C1=CC[C@@H]3[C@@]4(C)CC[C@H](O)C(C)(C)[C@@H]4CC[C@@]3(C)[C@]1(C)CC2)C(=O)O`, the inhibition entry with Influenza A virus was “Active”. Also, the Activity result in the series with MDCK was “Toxic”.

For `CC1(C)CC[C@]2(C(=O)N[C@@H](CCC(=O)O)C(=O)O)CC[C@]3(C)C(=CC[C@@H]4[C@@]5(C)CC[C@H](O)C(C)(C)[C@@H]5CC[C@]43C)[C@@H]2C1`, the inhibition result in the series on Influenza A virus was “Active”. The Activity entry in the series on MDCK was “Toxic”.

`CC1(C)CC[C@]2(C(=O)N3CCC[C@H]3C(=O)O)CC[C@]3(C)C(=CC[C@@H]4[C@@]5(C)CC[C@H](O)C(C)(C)[C@@H]5CC[C@]43C)[C@@H]2C1`: the inhibition entry in the series on Influenza A virus was “Active”. The Activity result in the series on MDCK is on record as “Toxic”.

For `CC1(C)CC[C@]2(C(=O)N[C@@H](Cc3c[nH]c4ccccc34)C(=O)O)CC[C@]3(C)C(=CC[C@@H]4[C@@]5(C)CC[C@H](O)C(C)(C)[C@@H]5CC[C@]43C)[C@@H]2C1`, the inhibition result in the series on Influenza A virus was “Active”. Moreover, the Activity result in the series on MDCK was “Toxic”.

With `COC(=O)[C@H](Cc1c[nH]cn1)NC(=O)[C@]12CCC(C)(C)C[C@H]1C1=CC[C@@H]3[C@@]4(C)CC[C@H](O)C(C)(C)[C@@H]4CC[C@@]3(C)[C@]1(C)CC2`, the inhibition result in the series with Influenza A virus was “Active”. Besides, the Activity entry in the series with MDCK was “Toxic”.

The values are drawn from ChEMBL document CHEMBL4406875, “Design, synthesis and biological evaluation of amino acids-oleanolic acid conjugates as influenza virus inhibitors” (Bioorg Med Chem, 2019).
